The source of these data is ChEMBL document CHEMBL1123594, “Antiradiation compounds. 20. 1-Methylquinolinium(and pyridinium)-2-dithioacetic acid derivatives” (J Med Chem, 1987).

The LD50 is the dose at which mortality reaches 50%. Low values mean greater toxicity, high ones lower toxicity.

For series [1], the system named is Mus musculus. In words: Percent survival was determined over a period of 30 days after intraperitoneal administration of a dose of 18.8 mg/kg in mice. It is filed as functional. The conditions noted are these: ip, 720 h. The gist of the method: (§1)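 Female C57 B16 mice (18-20 g), groups of 10, dosed ip in water or 10-20% aqueous ethanol (sometimes with Klucel or a Tween). Whole-body 1000-rad γ-irradiation 30 min after dosing. Survival was followed over 30 days, and animals alive beyond 30 days were counted as protected. Testing was done at Walter Reed Army Institute of Research.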

Series [2] deals with Mus musculus. The series is described as follows: Percent survival was determined over a period of 30 days after intraperitoneal administration of a dose of 37.5 mg/kg in mice. It is filed as functional. The following applies: ip, 720 h. The gist of the method: as §1
Series [3] concerns Mus musculus. The series is described as follows: Percent survival was determined over a period of 30 days after intraperitoneal administration of a dose of 9.4 mg/kg in mice. The class given is functional. The following applies: ip, 720 h. The gist of the method:
as §1

Series [4] in a line: Toxic dose was determined after (ip) administration of a dose of 37.5 mg/kg in mice at 1000-rad-gamma-radiation for 30 mins. The class given is toxicity, organism-based. Details: dose 37.5 mg/kg. The following applies: mouse, in vivo. In short, it runs like this:
(§2)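 Drug-toxicity deaths were counted within the radioprotection groups: 10 female C57 B16 mice, dosed by the route stated, then given whole-body 1000-rad γ-irradiation 30 min later. Deaths attributed to compound toxicity occurred before day 5 and were scored separately from the 30-day survival count.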

In series [5] the test system is Mus musculus. In words: Percent survival was determined over a period of 30 days after intraperitoneal administration of a dose of 75 mg/kg in mice. The class given is functional. The following applies: Mus musculus, ip, 720 h. The gist of the method: as §1
Series [6] in a line: Toxic dose was determined after (ip) administration of a dose of 75 mg/kg in mice at 1000-rad-gamma-radiation for 30 mins. Details: dose 75 mg/kg. The following applies: mouse, in vivo. It is filed as toxicity, organism-based. In short, it runs like this: as §2
Series [7] concerns Mus musculus. In words: Percent protective effect was determined in mice using 825 rads for 30 min after administration of 350 mg/kg. The class given is functional.
Series [8] relates to Mus musculus. The series is described as follows: Percent survival was determined over a period of 30 days after intraperitoneal administration of a dose of 2.3 mg/kg in mice. The class given is functional. The following applies: ip, 720 h. In short, it runs like this: as §1
Series [9] relates to Mus musculus. The series is described as follows: Percent survival was determined over a period of 30 days after intraperitoneal administration of a dose of 4.7 mg/kg in mice. It is filed as functional. The conditions noted are these: ip, 720 h. In short, it runs like this: as §1
Series [10] can be described thus: Toxic dose was determined after (ip) administration of a dose of 9.4 mg/kg in mice at 1000-rad-gamma-radiation for 30 mins. The conditions noted are these: mouse, in vivo. The class given is toxicity, organism-based. Set-up: dose 9.4 mg/kg. The gist of the method:
as §2

Series [11] is filed under the species Mus musculus. In words: Percent protective effect was determined in mice using 825 rads for 30 min. It is filed as functional.
Series [12] can be described thus: Toxic dose was determined after (ip) administration of a dose of 18.8 mg/kg in mice at 1000-rad-gamma-radiation for 30 mins. It is filed as toxicity, organism-based. Set-up: dose 18.8 mg/kg. The conditions noted are these: mouse, in vivo. In short, it runs like this:
as §2

The test system of series [13] is Mus musculus. The series is described as follows: Percent protective effect was determined in mice using 600 rads for 30 min after administration of 100 mg/kg. The class given is functional.
Series [14] relates to Mus musculus. In words: Percent survival was determined over a period of 30 days after intraperitoneal administration of a dose of 1.17 mg/kg in mice. The conditions noted are these: ip, 720 h. It is filed as functional. In short, it runs like this:
as §1

Series [15] deals with Mus musculus. In words: Percent survival was determined over a period of 30 days after intraperitoneal administration of a dose of 2.34 mg/kg in mice. The class given is functional. The conditions noted are these: ip, 720 h. In short, it runs like this:
as §1

Series [16] deals with Mus musculus. The series is described as follows: Percent survival was determined over a period of 30 days after intraperitoneal administration of a dose of 4.69 mg/kg in mice. The conditions noted are these: ip, 720 h. It is filed as functional. The gist of the method: as §1
Series [17] is described as follows: Toxic dose was determined after (ip) administration of a dose of 4.69 mg/kg in mice at 1000-rad-gamma-radiation for 30 mins. The conditions noted are these: mouse, in vivo. Set-up: dose 4.69 mg/kg. It is filed as toxicity, organism-based. The gist of the method:
as §2

Series [18] can be described thus: Toxic dose was determined after (ip) administration of a dose of 9.38 mg/kg in mice at 1000-rad-gamma-radiation for 30 mins. It is filed as toxicity, organism-based. Details: dose 9.38 mg/kg. The conditions noted are these: mouse, in vivo. The gist of the method:
as §2

In series [19] the test system is Mus musculus. In words: Percent survival was determined over a period of 30 days after intraperitoneal administration of a dose of 9.38 mg/kg in mice. The conditions noted are these: ip, 720 h. It is filed as functional. The gist of the method: as §1
Series [20] deals with Mus musculus. In words: Percent survival was determined over a period of 30 days after intraperitoneal administration of a dose of 0.6 mg/kg in mice. The class given is functional. The following applies: ip, 720 h. In short, it runs like this:
as §1

Series [21] relates to Mus musculus. In words: Percent survival was determined over a period of 30 days after intraperitoneal administration of a dose of 1.2 mg/kg in mice. It is filed as functional. The following applies: ip, 720 h. In short, it runs like this: as §1
Series [22] can be described thus: Toxic dose was determined after (ip) administration of a dose of 2.3 mg/kg in mice at 1000-rad-gamma-radiation for 30 mins. It is filed as toxicity, organism-based. Details: dose 2.3 mg/kg. The following applies: mouse, in vivo. In short, it runs like this:
as §2

In series [23] the test system is Mus musculus. In words: Percent protective effect was determined in mice using 825 rads for 30 min after administration of 120 mg/kg. It is filed as functional.

SMILES strings stand for the structures.

The molecule `COCCN/C(=C/c1ccc2ccccc2[n+]1C)SC.[I-]` registered a survival at 18.8 mg/kg in the series with Mus musculus [1] of 0%. Further, the survival at 37.5 mg/kg with Mus musculus [2] was found to be 0%. In the series on Mus musculus [3], this molecule displayed a survival at 9.4 mg/kg of 0%. For the same molecule, the LD50 at 0.5 h in series [4] worked out at 50 mg/kg.

For the molecule `CS/C(=C\c1ccc2ccccc2[n+]1C)NCCCO.[I-]`, in the series with Mus musculus [1], the survival at 18.8 mg/kg is 0%. The survival at 37.5 mg/kg with Mus musculus [2] is 0%. Also, the survival at 9.4 mg/kg with Mus musculus [3] is 0%. This molecule came in with an LD50 at 0.5 h in series [4] of 50 mg/kg.

As for `CN(C)CCNC(=Cc1ccc2ccccc2[n+]1C)NCCN(C)C.[I-]`, in the series with Mus musculus [1], the survival at 18.8 mg/kg stood at 0%. The same molecule displayed a survival at 37.5 mg/kg in the series with Mus musculus [2] of 0%. For the same molecule, the survival at 75 mg/kg in the series on Mus musculus [5] stood at 0%. In series [6], this molecule registered an LD50 at 0.5 h of 90 mg/kg.

`N#CC(C#N)=C([S-])[S-].[K+].[K+]` displayed a Protective effect with Mus musculus [7] above 25%.

Turning to `CSC(=Cc1cccc(C=C(SC)SC)[n+]1C)SC.[I-]`, the survival at 2.3 mg/kg with Mus musculus [8] stood at 10%. The survival at 4.7 mg/kg in the series with Mus musculus [9] came to 10%. In the series on Mus musculus [3], this molecule showed a survival at 9.4 mg/kg of 30%. Besides, in series [10], the LD50 at 0.5 h stood at 25 mg/kg.

As to `NC(=O)c1ccc[n+](CC(=S)[S-])c1`, the Protective effect in the series listed under Mus musculus [11] was above 45%.

In the series on Mus musculus [1], `CSC(=Cc1cccc[n+]1C)SC.[I-]` yielded a survival at 18.8 mg/kg of 50%. Besides, the survival at 4.7 mg/kg with Mus musculus [9] came to 0%. In the series on Mus musculus [3], this molecule came in with a survival at 9.4 mg/kg of 0%. Besides, the LD50 at 0.5 h in series [12] was found to be 30 mg/kg.

The molecule `CCOC(=O)C(C#N)=C([S-])[S-].[K+].[K+]` yielded a Protective effect in the series on Mus musculus [13] of 50%.

As to `CS/C(=C\c1ccc2ccccc2[n+]1C)N1CCCCC1.[I-]`, the survival at 1.17 mg/kg with Mus musculus [14] came to 30%. Also, the survival at 2.34 mg/kg in the series with Mus musculus [15] stood at 70%. The molecule further came in with a survival at 4.69 mg/kg in the series with Mus musculus [16] of 10%. The molecule further displayed an LD50 at 0.5 h in series [17] of 5 mg/kg.

Consider `O=[N+]([O-])c1ccc(CSC(=S)C[n+]2ccccc2)cc1.[Cl-]`, for which the Protective effect in the series filed under Mus musculus [11] came to 33%.

`CS/C(=C\c1ccc2cc(C)ccc2[n+]1C)N1CCOCC1.[I-]` showed a survival at 2.34 mg/kg in the series on Mus musculus [15] of 0%. Besides, the survival at 4.69 mg/kg in the series with Mus musculus [16] turned out to be 0%. The molecule also registered an LD50 at 0.5 h in series [18] of 15 mg/kg. Moreover, in the series with Mus musculus [19], the survival at 9.38 mg/kg came to 60%.

As to `CCCCSC(=Cc1cccc[n+]1C)SCCCC.[I-]`, the survival at 0.6 mg/kg in the series with Mus musculus [20] amounted to 0%. In the series with Mus musculus [21], the survival at 1.2 mg/kg worked out at 10%. Also, the survival at 2.3 mg/kg in the series with Mus musculus [8] came to 30%. In series [22], this molecule returned an LD50 at 0.5 h of 3 mg/kg.

On to `C=CCSC(=S)C[n+]1ccccc1.[Cl-]`, for which, in the series listed under Mus musculus [11], the Protective effect is listed as above 17%.

`N#CC(C(=O)c1ccccc1)=C([S-])[S-].[K+].[K+]`: the Protective effect in the series with Mus musculus [23] stood at 17%.
